Source: ChEMBL document CHEMBL4177648, “Benzofuran-dihydropyridine hybrids: A new class of potential bone anabolic agents” (Bioorg Med Chem, 2017)
Active and inactive are the calls of the source. No cut-off for these calls is given here.

Assays:
Calvarial osteoblast [1] = assay: Anabolic activity in rat calvarial osteoblasts assessed as induction of alkaline phosphatase activity at 1 pM after 48 hrs in presence of beta-glycerophosphate and ascorbic acid by p-nitrophenyl phosphate substrate based assay (reference value: 1 to 1.21); assay type: functional
Calvarial osteoblast [2] = assay: Anabolic activity in rat calvarial osteoblasts assessed as induction of alkaline phosphatase activity at 100 pM after 48 hrs in presence of beta-glycerophosphate and ascorbic acid by p-nitrophenyl phosphate substrate based assay (reference value: 1 to 1.21); assay type: functional
Calvarial osteoblast [3] = assay: Anabolic activity in rat calvarial osteoblasts assessed as induction of alkaline phosphatase activity at 10 nM after 48 hrs in presence of beta-glycerophosphate and ascorbic acid by p-nitrophenyl phosphate substrate based assay (reference value: 1 to 1.21); assay type: functional
Calvarial osteoblast [4] = assay: Anabolic activity in rat calvarial osteoblasts assessed as induction of alkaline phosphatase activity at 1 uM after 48 hrs in presence of beta-glycerophosphate and ascorbic acid by p-nitrophenyl phosphate substrate based assay (reference value: 1 to 1.21); assay type: functional
Calvarial osteoblast [5] = assay: Anabolic activity in rat calvarial osteoblasts assessed as induction of alkaline phosphatase activity at 100 uM after 48 hrs in presence of beta-glycerophosphate and ascorbic acid by p-nitrophenyl phosphate substrate based assay (reference value: 1 to 1.21); assay type: functional
Calvarial osteoblast [6] = assay: Induction of mineralization in rat calvarial osteoblasts at 0.1 nM to 10 nM after 21 days by Alizarin-red dye based assay; assay type: functional, cell-based
Summary of the method: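 Rat pup calvarial osteoblasts were seeded at 1×10^4 cells/well in differentiation medium with compound. Medium was changed every other day for 21 days. Cells were fixed in 4% paraformaldehyde and stained with 40 mM Alizarin red (pH 4.5). Stain was extracted with 10% acetic acid, heated to 85 °C, and neutralised with NH4OH. Absorbance was read at 405 nm.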

Calvarial osteoblast [7] = assay: Upregulation of Col1 mRNA levels in rat calvarial osteoblasts at 10 nM after 48 hrs by qRT-PCR analysis relative to control; assay type: functional
Summary of the method: (§1)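 Rat pup calvarial osteoblasts were treated for 48 h with compound. Total RNA was extracted with TRIzol and checked by A260 and A260/A280. qRT-PCR used 45 cycles (94 °C, 62 °C, 72 °C steps) and was normalised to GAPDH. Fold change is over untreated cells; n=5, mean ± SEM.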

Calvarial osteoblast [8] = assay: Upregulation of Runx2 mRNA levels in rat calvarial osteoblasts at 10 nM after 48 hrs by qRT-PCR analysis relative to control; assay type: functional; summary of the method: as §1
Calvarial osteoblast [9] = assay: Upregulation of Bmp2 mRNA levels in rat calvarial osteoblasts at 10 nM after 48 hrs by qRT-PCR analysis relative to control; assay type: functional; summary of the method: as §1
Calvarial osteoblast [10] = assay: Upregulation of ALP mRNA levels in rat calvarial osteoblasts at 100 pM after 48 hrs by qRT-PCR analysis relative to control; assay type: functional; summary of the method: as §1
Calvarial osteoblast [11] = assay: Upregulation of Osx mRNA levels in rat calvarial osteoblasts at 100 pM after 48 hrs by qRT-PCR analysis relative to control; assay type: functional; summary of the method: as §1
Calvarial osteoblast [12] = assay: Upregulation of Col1 mRNA levels in rat calvarial osteoblasts at 100 pM after 48 hrs by qRT-PCR analysis relative to control; assay type: functional; summary of the method: as §1
Calvarial osteoblast [13] = assay: Upregulation of Runx2 mRNA levels in rat calvarial osteoblasts at 100 pM after 48 hrs by qRT-PCR analysis relative to control; assay type: functional; summary of the method: as §1
Calvarial osteoblast [14] = assay: Upregulation of Bmp2 mRNA levels in rat calvarial osteoblasts at 100 pM after 48 hrs by qRT-PCR analysis relative to control; assay type: functional; summary of the method: as §1
Calvarial osteoblast [15] = assay: Upregulation of Bmp2 expression levels in rat calvarial osteoblasts at 100 pM after 48 hrs by ELISA; assay type: functional, cell-based
Summary of the method: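 Calvarial osteoblasts were seeded at 5×10^3 cells/well and treated 48 h at 100 pM in α-MEM with 1% charcoal-stripped FCS. BMP2 in the culture supernatant was measured by sandwich ELISA, with OD read at 450 nm.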

Calvarial osteoblast [16] = assay: Cytotoxicity against rat calvarial osteoblasts at 0.000001 uM to 1 uM after 48 hrs by MTT assay; assay type: cell-based; conditions: 1 pM
Summary of the method: (§2)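 Primary osteoblasts from calvaria of 1–2-day-old rat pups, released by sequential dispase/collagenase P digestion and grown in α-MEM with 10% FCS to 70–80% confluence. Seeded at 2000 cells/well and treated with 1 pM to 100 µM for 48 h in differentiation medium (10 mM β-glycerophosphate, 50 µg/mL ascorbic acid). Viability read by MTT against untreated control; n=8, mean ± SEM.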

Calvarial osteoblast [17] = assay: Cytotoxicity against rat calvarial osteoblasts at 100 uM after 48 hrs by MTT assay; assay type: cell-based; summary of the method: as §2
Calvarial osteoblast [18] = assay: Anabolic activity in rat calvarial osteoblasts assessed as induction of alkaline phosphatase activity after 48 hrs in presence of beta-glycerophosphate and ascorbic acid by p-nitrophenyl phosphate substrate based assay; assay type: functional, cell-based
Calvarial osteoblast [19] = assay: Upregulation of RUNX2 expression levels in rat calvarial osteoblasts at 100 pM after 48 hrs by Western blot analysis; assay type: functional, cell-based
Calvarial osteoblast [20] = assay: Upregulation of BMP2 expression levels in rat calvarial osteoblasts at 100 pM after 48 hrs by Western blot analysis; assay type: functional, cell-based
Calvarial osteoblast [21] = assay: Upregulation of COL1 expression levels in rat calvarial osteoblasts at 100 pM after 48 hrs by Western blot analysis; assay type: functional, cell-based
Rattus norvegicus [22] = assay: Hepatotoxicity in Sprague-Dawley rat drill-hole fracture model assessed as morphological alterations at 10 mg/kg, po qd for 14 days by haematoxylin and eosin staining-based microscopic analysis; assay type: toxicity, organism-based; conditions: in vivo, 336 h
Summary of the method: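 From the next day they were dosed orally for 14 days, 6 per group, with vehicle gum acacia in water. Livers were collected at the end, cut into 5 µm paraffin sections, dewaxed, stained with H&E and examined by light microscopy.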

Rattus norvegicus [23] = assay: Osteogenic activity in Sprague-Dawley rat drill-hole fracture model assessed as increase in Bmp2 expression levels at 10 mg/kg/day by qRT-PCR analysis; assay type: functional, organism-based
Rattus norvegicus [24] = assay: Osteogenic activity in Sprague-Dawley rat drill-hole fracture model assessed as bone formation at 10 mg/kg/day by H and E staining-based analysis relative to control; assay type: functional, organism-based
Summary of the method: (§3)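 Drill-hole femur defect in female Sprague-Dawley rats with oral dosing at 10 mg·kg⁻¹·day⁻¹ or gum acacia vehicle for 14 days. Bones were decalcified in EDTA and the callus at the defect site was stained with H&E; n=6/group.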

Rattus norvegicus [25] = assay: Osteogenic activity in Sprague-Dawley rat drill-hole fracture model assessed as increase in trabecular number at 10 mg/kg/day for 14 consecutive days by micro CT-scan analysis; assay type: functional, organism-based
Summary of the method: (§4)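 Adult female Sprague-Dawley rats (200 ± 20 g, 12 weeks) under ketamine/xylazine anaesthesia received a 0.8 mm drill-hole defect in the femoral diaphysis, 2 cm above the knee. Dosing was oral at 10 mg·kg⁻¹·day⁻¹, or gum acacia vehicle, for 14 days starting the next day. The defect was scanned by micro-CT at 18 µm voxel and 70 kV; n=6/group.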

Rattus norvegicus [26] = assay: Osteogenic activity in Sprague-Dawley rat drill-hole fracture model assessed as increase in connection density at 10 mg/kg/day for 14 consecutive days by micro CT-scan analysis; assay type: functional, organism-based; summary of the method: as §4
Rattus norvegicus [27] = assay: Osteogenic activity in Sprague-Dawley rat drill-hole fracture model assessed as increase in trabecular thickness at 10 mg/kg/day for 14 consecutive days by micro CT-scan analysis; assay type: functional, organism-based; summary of the method: as §4
Rattus norvegicus [28] = assay: Osteogenic activity in Sprague-Dawley rat drill-hole fracture model assessed as increase in bone volume/trabecular volume at 10 mg/kg/day for 14 consecutive days by micro CT-scan analysis; assay type: functional, organism-based; summary of the method: as §4
Rattus norvegicus [29] = assay: Upregulation of Runx2 mRNA in rat pup calvarial tissue at 1 to 10 mg/kg/day administered subcutaneously for 3 consecutive days by qRT-PCR analysis; assay type: functional, organism-based
Summary of the method: (§5)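 Rat pups received subcutaneous injections at the calvarial skull site of 0.1, 0.5, 1.0, 5.0, 10 or 20 mg·kg⁻¹·day⁻¹, or normal-saline vehicle, for 3 consecutive days. Calvaria were then collected, RNA was isolated with TRIzol, and Runx2 and Bmp2 were measured by qRT-PCR; n=5, mean ± SEM.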

Rattus norvegicus [30] = assay: Upregulation of Bmp2 mRNA in rat pup calvarial tissue at 1 to 10 mg/kg/day administered subcutaneously for 3 consecutive days by qRT-PCR analysis; assay type: functional, organism-based; summary of the method: as §5
Rattus norvegicus [31] = assay: Upregulation of Bmp2 mRNA in rat pup calvarial tissue at >10 mg/kg/day administered subcutaneously for 3 consecutive days by qRT-PCR analysis; assay type: functional, organism-based; summary of the method: as §5
Rattus norvegicus [32] = assay: Upregulation of Runx2 mRNA in rat pup calvarial tissue at >10 mg/kg/day administered subcutaneously for 3 consecutive days by qRT-PCR analysis; assay type: functional, organism-based; summary of the method: as §5
Rattus norvegicus [33] = assay: Osteogenic activity in Sprague-Dawley rat drill-hole fracture model assessed as enhanced callus regeneration of femur bone at 10 mg/kg/day by H and E staining-based analysis; assay type: functional, organism-based; summary of the method: as §3
Rattus norvegicus [34] = assay: Osteogenic activity in Sprague-Dawley rat drill-hole fracture model assessed as enhanced callus regeneration of femur bone at 10 mg/kg/day by calcein labeling based confocal microscopic method; assay type: functional
Summary of the method: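 Drill-hole femur defect in female Sprague-Dawley rats with oral dosing at 10 mg·kg⁻¹·day⁻¹ for 14 days. Calcein (20 mg/kg i.p.) was given 2 days before autopsy. Acrylic-embedded 50 µm bone sections were imaged by confocal microscopy, and mean calcein intensity per pixel was quantified at the defect; n=6/group.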

Rattus norvegicus [35] = assay: Osteogenic activity in Sprague-Dawley rat drill-hole fracture model assessed as increase in mineral deposition at 10 mg/kg/day by calcein labeling-based confocal microscopy analysis

SMILES: CCOC(=O)C1=C(C)NC2=C(C(=O)CCC2)C1c1cc(C(C)CC)c2oc(C(=O)c3ccc(C)cc3)cc2c1 (stereo not given)
- OD (Calvarial osteoblast [1]): 1.14
- OD (Calvarial osteoblast [2]): 1.32
- OD (Calvarial osteoblast [3]): 1.19
- OD (Calvarial osteoblast [4]): 1.16
- OD (Calvarial osteoblast [5]): 0.36
- Activity (Calvarial osteoblast [6]): Active
- fold change (FC) (Calvarial osteoblast [7]): 3.7
- fold change (FC) (Calvarial osteoblast [8]): 3.4
- fold change (FC) (Calvarial osteoblast [9]): 3.1
- fold change (FC) (Calvarial osteoblast [10]): 4.5
- fold change (FC) (Calvarial osteoblast [11]): 3.7
- fold change (FC) (Calvarial osteoblast [12]): 5
- fold change (FC) (Calvarial osteoblast [13]): 3.9
- fold change (FC) (Calvarial osteoblast [14]): 4.5
- Activity (Calvarial osteoblast [15]): Active
- Activity (Calvarial osteoblast [16]): Non-Toxic
- Activity (Calvarial osteoblast [17]): Toxic
- EC50 (Calvarial osteoblast [18]): 0.1 nM
- Activity (Calvarial osteoblast [19]): Active
- Activity (Calvarial osteoblast [20]): Active
- Activity (Calvarial osteoblast [21]): Active
- Activity (Rattus norvegicus [22]): Non-Toxic
- Activity (Rattus norvegicus [23]): Active
- Activity (Rattus norvegicus [24]): Active
- Activity (Rattus norvegicus [25]): Active
- Activity (Rattus norvegicus [26]): Active
- Activity (Rattus norvegicus [27]): Active
- Activity (Rattus norvegicus [28]): Active
- Activity (Rattus norvegicus [29]): Active
- Activity (Rattus norvegicus [30]): Active
- Activity (Rattus norvegicus [31]): inactive
- Activity (Rattus norvegicus [32]): inactive
- Activity (Rattus norvegicus [33]): Active
- Activity (Rattus norvegicus [34]): 40%
- Activity (Rattus norvegicus [35]): Active
